Laboratory results taken from ChEMBL document CHEMBL5653620, “Activating the Wnt/β-Catenin Pathway for the Treatment of Melanoma--Application of LY2090314, a Novel Selective Inhibitor of Glycogen Synthase Kinase-3” (PLoS One, 2015).

Tested on: A-375
Assay: Antiproliferative activity against human vemurafenib-resistant A-375 cells harboring BRAF V600E mutation assessed as reduction in cell viability incubated for 72 hrs by CellTitre-Glo assay
Assay type: functional, cell-based
Settings: A-375, 72 h
Outline: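 Resistant A375 or M14 lines were derived by growth in vemurafenib over 3 months. Cells were seeded at 2,000 per well and allowed to adhere overnight, then moved to 2% FBS growth medium. Agents were added at 0.5 nmol/L–10 μmol/L for 72 h. Viability was read by CellTiter-Glo, and IC50 was taken from sigmoidal nonlinear regression.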

With `O=C1NC(=O)C(c2cnc3ccccn23)=C1c1cn2c3c(cc(F)cc13)CN(C(=O)N1CCCCC1)CC2` [LY-2090314] the IC50 was 8 nM.
